Results reported in ChEMBL document CHEMBL4257476, “Design, synthesis and biological evaluation of novel 5-hydroxy-2-methyl-4H-pyran-4-one derivatives as antiglioma agents” (Medchemcomm, 2018).

How the values were obtained:
[1] = system: HT-1080; experiment: Antiproliferative activity against human HT1080 cells by MTT assay; assay type: functional, cell-based
How it was run: (§1)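 MTT viability: cells grown in DMEM with 10% FBS, 2 mM L-glutamine and penicillin/streptomycin at 37 °C, 5% CO2. Seeded 5000/well for 12 h. Compound diluted 1000× from DMSO stock (final DMSO <0.1%). MTT conversion to formazan for 4 h, absorbance at 562 nm. 4 replicate wells per concentration, at least three runs.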

[2] = system: U-87 MG; experiment: Antiproliferative activity against human U87 cells by MTT assay; assay type: functional, cell-based, U-87MG ATCC; how it was run: as §1
[3] = biological target: Isocitrate dehydrogenase [NADP] cytoplasmic (Homo sapiens, UniProt O75874, R132H); experiment: Inhibition of His-tagged recombinant human IDH1 R132H mutant expressed in Escherichia coli Rosetta (DE3) preincubated for 30 mins followed by NADPH/alpha-KG addition and measured after 1 hr
Chain of Isocitrate dehydrogenase [NADP] cytoplasmic (O75874 2-414 R132H limits assumed): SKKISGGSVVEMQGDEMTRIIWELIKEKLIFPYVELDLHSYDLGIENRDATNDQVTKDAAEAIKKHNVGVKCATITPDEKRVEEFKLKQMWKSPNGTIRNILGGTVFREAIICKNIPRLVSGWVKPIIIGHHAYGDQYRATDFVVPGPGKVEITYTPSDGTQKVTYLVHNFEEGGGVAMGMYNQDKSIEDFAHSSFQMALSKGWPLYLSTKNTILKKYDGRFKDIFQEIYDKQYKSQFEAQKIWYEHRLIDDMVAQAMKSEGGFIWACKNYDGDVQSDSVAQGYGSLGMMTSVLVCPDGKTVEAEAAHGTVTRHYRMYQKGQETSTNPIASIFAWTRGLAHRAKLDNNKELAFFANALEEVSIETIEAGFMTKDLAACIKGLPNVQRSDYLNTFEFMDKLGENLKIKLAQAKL
How it was run: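 His-tagged mutant human IDH1 expressed from pET28a in E. coli Rosetta (DE3) with 1 mM IPTG, purified on Ni-NTA with imidazole step elution. Enzyme and compound preincubated 30 min at room temperature in 50 mM Tris, 200 mM NaCl, 5 mM β-mercaptoethanol, 2 mM MgSO4, 10% glycerol. MgCl2, NADPH and α-KG then added, 1 h at 37 °C; NADPH consumption read at 340 nm.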

[4] = system: U-87 MG; experiment: Antimigratory activity in human U87 cells assessed as migration rate at 1 uM after 12 hrs by scratch assay (reference value: 51.3%); assay type: functional, U-87MG ATCC
[5] = system: HT-1080; experiment: Antimigratory activity in human HT1080 cells assessed as scratch area at 10 uM after 12 hrs (reference value: 23.3%); assay type: functional
[6] = system: Isocitrate dehydrogenase [NADP] cytoplasmic (Homo sapiens), O75874 [R132H]; experiment: Inhibition of IDH1 […] cells assessed as decrease in D-2HG levels at 1 uM after 48 hrs by HPLC-MS analysis relative to control; assay type: cell-based
Chain of Isocitrate dehydrogenase [NADP] cytoplasmic (Homo sapiens), O75874 [R132H] (O75874 whole entry R132H): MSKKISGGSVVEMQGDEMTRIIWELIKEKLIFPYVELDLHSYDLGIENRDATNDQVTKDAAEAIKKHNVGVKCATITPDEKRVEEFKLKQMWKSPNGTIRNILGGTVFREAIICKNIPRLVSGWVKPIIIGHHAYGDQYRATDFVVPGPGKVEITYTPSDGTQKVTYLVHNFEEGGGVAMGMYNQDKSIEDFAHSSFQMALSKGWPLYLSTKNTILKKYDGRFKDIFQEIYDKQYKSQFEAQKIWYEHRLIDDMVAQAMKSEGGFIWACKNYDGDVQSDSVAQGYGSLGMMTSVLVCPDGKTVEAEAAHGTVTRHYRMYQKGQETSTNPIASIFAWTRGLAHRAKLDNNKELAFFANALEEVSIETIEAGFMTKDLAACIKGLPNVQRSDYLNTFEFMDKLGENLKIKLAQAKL
How it was run: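 HT1080 cells (1×10^5/well, 6-well plates) attached overnight in DMEM with 10% dialyzed FBS. Treated 48 h with rising compound concentrations in 2 mL medium. Quantified by SIM at 147 Da from peak area against an authentic D-2HG standard curve.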

[7] = system: HT-1080; experiment: Antimigratory activity in human HT1080 cells assessed as scratch area at 10 uM after 6 hrs (reference value: 58.7%); assay type: functional
[8] = system: U-87 MG; experiment: Antimigratory activity in human U87 cells assessed as migration rate at 1 uM after 24 hrs by scratch assay (reference value: 17.5%); assay type: functional, U-87MG ATCC
[9] = system: U-87 MG; experiment: Inhibition of colony formation of human U87 cells after 8 days by Giemsa-Wright staining-based assay; assay type: functional, cell-based; settings: U-87MG ATCC
How it was run: (§2)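 Colony formation: 200 cells/well in 6-well plates, 2 mL medium, treated 8 days with DMSO control or compound. Cells then washed three times with cold PBS, fixed in 95% cold MeOH for 15 min, and stained with Giemsa-Wright. Colonies counted by eye at least three times.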

[10] = system: HT-1080; experiment: Antimigratory activity in human HT1080 cells assessed as scratch area at 1 uM after 6 hrs (reference value: 58.7%); assay type: functional
[11] = system: U-87 MG; experiment: Inhibition of colony formation of human U87 cells at 0.5 uM after 8 days by Giemsa-Wright staining-based assay relative to control; assay type: functional, U-87MG ATCC; settings: 192 h; how it was run: as §2
[12] = system: U-87 MG; experiment: Inhibition of colony formation of human U87 cells at 1 uM after 8 days by Giemsa-Wright staining-based assay relative to control; assay type: functional, U-87MG ATCC; settings: 192 h; how it was run: as §2
[13] = system: HT-1080; experiment: Inhibition of colony formation of human HT1080 cells at 1 uM after 8 days by Giemsa-Wright staining-based assay relative to control; assay type: functional; settings: HT-1080, 192 h; how it was run: as §2
[14] = system: HT-1080; experiment: Inhibition of colony formation of human HT1080 cells at 0.5 uM after 8 days by Giemsa-Wright staining-based assay relative to control; assay type: functional; settings: HT-1080, 192 h; how it was run: as §2
[15] = system: HT-1080; experiment: Antimigratory activity in human HT1080 cells assessed as scratch area at 1 uM after 12 hrs (reference value: 23.3%); assay type: functional

SMILES | IC50 [1] | IC50 [2] | IC50 [3] | also measured
Cc1cc(=O)c(O)c(Cc2ccc(F)cc2)o1 | > 50 µM | > 50 µM | > 50 µM | –
Cc1cc(=O)c(O)c(C(c2ccc(OCc3ccc([N+](=O)[O-])cc3)cc2)c2oc(C)cc(=O)c2O)o1 | 3.06 µM | > 50 µM | > 50 µM | –
Cc1cc(=O)c(O)c(Cc2ccc(C(F)(F)F)cc2)o1 | 24.4 µM | > 50 µM | > 50 µM | –
Cc1cc(=O)c(O)c(Cc2ccc(OCc3ccccc3)cc2)o1 | > 50 µM | > 50 µM | > 50 µM | –
CCCOc1ccc(C(c2oc(C)cc(=O)c2O)c2oc(C)cc(=O)c2O)cc1 | 26.6 µM | 29.5 µM | > 50 µM | –
C=CCOc1ccc(C(c2oc(C)cc(=O)c2O)c2oc(C)cc(=O)c2O)cc1 | 28.3 µM | 30.9 µM | > 50 µM | –
Cc1cc(=O)c(O)c(Cc2ccccc2)o1 | > 50 µM | > 50 µM | > 50 µM | –
Cc1cc(=O)c(O)c(Cc2ccc(Cl)cc2)o1 | > 50 µM | > 50 µM | > 50 µM | –

Now those with a lower IC50 [2], led by results:

IC50 [1] | IC50 [2] | IC50 [3] | SMILES | also measured
> 50 µM | 27.2 µM | > 50 µM | Cc1cc(=O)c(O)c(C(c2ccc(CCc3ccccc3)cc2)c2oc(C)cc(=O)c2O)o1 | –
– | 20.1 µM | 0.08 µM | Cc1ccccc1C(C(=O)NC1CCCCC1)N(C(=O)Cn1ccnc1C)c1cccc(F)c1 (stereo not given) | Activity [4]: 84%; Activity [5]: 56%; inhibition [6]: 86.9%; Activity [7]: 70%; Activity [8]: 51%
2.6 µM | 5.2 µM | 32 µM | COc1ccc(COc2ccc(C(c3oc(C)cc(=O)c3O)c3oc(C)cc(=O)c3O)cc2)cc1 | –
1.43 µM | 4.6 µM | 23.1 µM | Cc1cc(=O)c(O)c(C(c2ccc(OCc3ccccc3)cc2)c2oc(C)cc(=O)c2O)o1 | Activity [4]: 82.8%; inhibition [9]: Dose-dependent effect; Activity [10]: 61%; inhibition [6]: 86.5%; inhibition at 0.5 µM [11]: 11.3%; inhibition at 1 µM [12]: 96.8%; inhibition at 1 µM [13]: 99.5%; inhibition at 0.5 µM [14]: 75%; Activity [15]: 43.5%; Activity [8]: 69.5%
